Columns and labels:
Homo sapiens [1] = species on record: Homo sapiens; assay: Alkylating activity of compound remaining after 24 hours of incubation with 10% human blood serum; assay type: functional
Homo sapiens [2] = species on record: Homo sapiens; assay: Alkylating activity of compound remaining after 48 hours of incubation with 10% human blood serum; assay type: functional
Homo sapiens [3] = species on record: Homo sapiens; assay: Alkylating activity of compound remaining after 96 hours of incubation with 10% human blood serum; assay type: functional
MOLT-4 = assay: In vitro inhibitory activity against acute lymphoblastic leukemia (MOLT4) cell line.; assay type: functional, cell-based; settings: Homo sapiens
Summary of the method: (§1)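 MCF7 (trypsinized monolayer) or MOLT4 (suspension) cells in RPMI 1640 with 10% FCS, plated at 1.0 × 10^5 cells/mL and allowed 24 h recovery. Then 6 days continuous drug exposure, 0.15–40 µM, triplicate wells. Propidium iodide fluorescence read (ex 530/em 620) before and after freeze-kill; viable cells = FU2 − FU1; %T/C; IC50 as mean ± SD, n = 3.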

[4] = Time required to reduce the alkylating activity of 10% human blood serum from its initial value by 50%.; assay type: ADME, Plasma
MCF7 = assay: In vitro inhibitory activity against mammary carcinoma (MCF-7) cell line.; assay type: functional, cell-based; settings: Homo sapiens; summary of the method: as §1

SMILES	Activity (Homo sapiens [1]) [%]	Activity (Homo sapiens [2]) [%]	Activity (Homo sapiens [3]) [%]	IC50 (MOLT-4) [µM]	half-life [4] [h]	IC50 (MCF7) [µM]
O=C(CCCc1ccc(N(CCCl)CCCl)cc1)OCCN1C(=O)C=CC1=O	20.9	13.8	11	7.8	3.1	
O=C(CCCc1ccc(N(CCCl)CCCl)cc1)N/N=C/CN1C(=O)C=CC1=O	25	19.5	15.2	0.35	4	6.8
O=C(CCCc1ccc(N(CCCl)CCCl)cc1)Oc1cccc(N2C(=O)C=CC2=O)c1	22.3	15.2	12.1	15.3	4.3	
C/C(=N\NC(=O)CCCc1ccc(N(CCCl)CCCl)cc1)c1cccc(N2C(=O)C=CC2=O)c1	22.9	13.7	10.9	3.3	4.5	
O=C(CCCc1ccc(N(CCCl)CCCl)cc1)N/N=C/c1cccc(N2C(=O)C=CC2=O)c1	24.1	14.5	13.4	7.5	5.9	35.5
O=C(O)CCCc1ccc(N(CCCl)CCCl)cc1 [CHLORAMBUCIL]	12.2	6.6		6.3	4.5	24.6

— ChEMBL document CHEMBL1131029, “Synthesis and in vitro efficacy of transferrin conjugates of the anticancer drug chlorambucil” (J Med Chem, 1998)
